The test system of assay [1] is Escherichia coli. The experiment in a line: Inhibition of Escherichia coli N-acetyl-muramoyl-L-alanine amidase AmiD assessed as residual activity at 100 uM after 20 mins. The essentials:
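Periplasmic soluble E. coli AmiD (sAmiD, 39 nM) was preincubated with the test compound for 20 min at 30 °C in 20 mM sodium phosphate buffer containing 48 nM ZnCl₂. Residual activity was taken as the initial rate of hydrolysis of 29 µM TCT (GlcNAc-anhMurNAc-tetrapeptide) added afterwards. The reaction was stopped after 20 min with diluted H₃PO₄ and analysed by RP-HPLC.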

The test system of assay [2] is Escherichia coli. The assay can be described thus: Inhibition of Escherichia coli N-acetyl-muramoyl-L-alanine amidase AmiD assessed as residual activity at 1 mM preincubated for 30 mins.
Assay [3] has as its system Escherichia coli. The experiment in a line: Inhibition of Escherichia coli N-acetyl-muramoyl-L-alanine amidase AmiD assessed as residual activity at 1 mM after 20 mins; values are per cent of control.
Assay [4] concerns Escherichia coli. The assay can be described thus: Inhibition of Escherichia coli N-acetyl-muramoyl-L-alanine amidase AmiD assessed as residual activity at 0.5 mM after 20 mins; values are per cent of control.

Activity calls are given as the source filed them. The calls are words filed in the database; no cut-off is given here.

For `CC(=O)N[C@H]1[C@@H]2OC[C@@H](O2)[C@@H](O)[C@H]1O[C@H](C)C(=O)N[C@@H](C)C(=O)Nc1ccc([N+](=O)[O-])cc1`, the inhibition entry in the assay with Escherichia coli [1] and in the assay on Escherichia coli [2] was “inactive” throughout.

With `CC(=O)N[C@H]1[C@@H]2OC[C@@H](O2)[C@@H](O)[C@H]1O[C@H](C)C(=O)Nc1ccc(C(F)(F)F)cc1`, the inhibition entry in the assay with Escherichia coli [1] and in the assay on Escherichia coli [2] was “inactive” each time.

As for `CC(=O)N[C@H]1[C@@H]2OC[C@@H](O2)[C@@H](O)[C@H]1O[C@H](C)C(=O)Nc1ccccc1`, the inhibition entry in the assay with Escherichia coli [1] and in the assay with Escherichia coli [2] was “inactive” each time.

What is called residual activity is the activity still measured, relative to the control. For the compound `CC(=O)N[C@H]1[C@@H]2OC[C@@H](O2)[C@@H](O)[C@H]1O[C@H](C)C(=O)N[C@@H](C)C(=O)N[C@H](CCC(=O)Nc1ccccc1)C(=O)O`, the inhibition entry in the assay with Escherichia coli [1] is “inactive”. Also, the residual activity with Escherichia coli [3] came to 64%; in the assay with Escherichia coli [4], 83%.

Regarding `CC(=O)N[C@H]1[C@@H]2OC[C@@H](O2)[C@@H](O)[C@H]1O[C@H](C)C(=O)Nc1ccc(C(C)=O)cc1`, the inhibition entry in the assay with Escherichia coli [1] and with Escherichia coli [2] was “inactive” in each case.

With `CC(=O)N[C@H]1[C@@H]2OC[C@@H](O2)[C@@H](OCc2ccccc2)[C@H]1O[C@H](C)C(=O)O`, the inhibition result in the assay with Escherichia coli [2] was “inactive”.

The record behind these values is ChEMBL document CHEMBL1268948, “1,6-AnhMurNAc derivatives for assay development of amidase AmiD” (Bioorg Med Chem, 2010).
